Here are results for eight molecules from paper PMC6993113 (Journal of medicinal chemistry, 2017).

“And” between values parts separate entries of the source, which are not always exact repeats. Equal values may be shown once. Bounds are passed on as bounds.

What is called IC50 is the concentration needed to halve the response being measured. For orientation: Cmax means the highest concentration seen after dosing. What is called Ki is the equilibrium dissociation constant of an inhibitor or competing ligand from its target.

For data set [1], the system named is MV4;11 acute leukemia cell line. The experiment in a line: Cell growth inhibition. The data set is classed as cell-based. The settings on record: Homo sapiens, MV4-11, 96 h, read-out: IC50 MV4;11 cell growth inhibition.
For another data set, the system named is MV4;11 xenograft tumors. Conditions: mouse, in vivo.
A short description of another data set: Aqueous solubility. The data set is classed as physicochemical.
A short description of another data set: Pharmacokinetics in rats. The data set is classed as in vivo, Sprague Dawley rats. Conditions: for CL: Rat, PO (25 mg/kg). Summed up:
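Sprague Dawley rats got test compound iv at 5 mg/kg or orally at 25 mg/kg in a vehicle of 20% (v/v) PCP and 70% (v/v) PBS. Blood (100 μL) was drawn by catheter at 0, 5, 15 and 30 min and 1, 2, 4, 6, 8 and 24 hr, then spun at 15 000 rpm for 10 min. Plasma was stored at −80 °C and assayed by validated LC–MS/MS. Parameters were derived noncompartmentally.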

Data set [2] is described as follows: Solubility in the dosing vehicle. The data set is classed as physicochemical. Conditions: 5% DMSO+10% Cremophor+85% saline.
For data set [3], the target named is recombinant human BRD4 BD2 (Homo sapiens, UniProt O60885). The data set is described as follows: Competitive fluorescence-polarization binding assay, BRD4 BD2. The settings on record: for Ki: BRD4 BD2 Ki, FP competitive binding.
In data set [4] the test system is MOLM-13 acute leukemia cell line. The data set is described as follows: Cell growth inhibition. The data set is classed as cell-based. The settings on record: Homo sapiens, MOLM-13, 96 h, read-out: IC50 MOLM-13 cell growth inhibition.
Data set [5] deals with recombinant human BRD4 BD1 (Homo sapiens, UniProt O60885). The data set is described as follows: Competitive fluorescence-polarization binding assay, BRD4 BD1. The settings on record: for Ki: BRD4 BD1 Ki, FP competitive binding, Tables 1, 2, 7 and text.
The target of a further data set is all other 371 kinases. The data set is described as follows: DiscoverX KINOMEscan kinase screening, remaining panel. The data set is classed as binding, human. The settings on record: read-out: IC50 against all other 371 kinases.
The next data set deals with p21. The data set is described as follows: Western blot of p21 in MV4. The data set is classed as cell-based, human. The settings on record: MV4;11 cells, 24 h. (In western blotting, separated proteins are transferred to a membrane and probed.)
Data set [6] concerns MDA-MB-231 xenograft tumors.
For a further data set, the system named is PARP. The data set is described as follows: Western blot of PARP cleavage in MV4. The data set is classed as cell-based, human. Conditions: MV4;11 cells, 24 h.
A further data set has as its system c-Myc. The data set is described as follows: Western blot of c-Myc in MV4. The data set is classed as cell-based, human. The settings on record: MV4;11 cells, 1 h, different concentrations.
[7] abbreviates: Table 4 second column as headed.

Consider `COc1cc2c(cc1-c1c(C)noc1C)ncc1[nH]c(=O)n([C@H](C)c3ccccn3)c12` [Compound 5, I-BET151, reference compound], for which the half-maximal inhibitory concentration (IC50) in data set [1] amounted to 162 ± 112 nM. In addition, the “weight loss or other signs of toxicity” value in the data set on MV4;11 xenograft tumors is “did not cause weight loss or other signs of toxicity”.
In the case of `COc1cc2c(cc1-c1c(C)noc1C)[nH]c1ncnc(-c3c(C)[nH]c4ccccc34)c12` [Compound 21, 4-(6-Methoxy-4-(2-methyl-1H-indol-3-yl)-9H-pyrimido[4,5-b]indol-7-yl)-3,5-dimethylisoxazole], the aqueous solubility result in the data set “Aqueous solubility” is “poor”. The CL in the data set “Pharmacokinetics in rats” came out at 31.7 mL/min/kg. Further, the Cmax in the data set “Pharmacokinetics in rats” (Sprague Dawley, rat, plasma, po, 25 mg/kg) is 1470 ng/mL and ~3 µM. The “solubility in the dosing vehicle” value in [2] is “difficult to dissolve”.
Turning to `COc1cc2c(cc1-c1c(C)noc1C)[nH]c1ncnc(-c3c[nH]c4cc(F)ccc34)c12` [Compound 20, 4-(4-(6-Fluoro-1H-indol-3-yl)-6-methoxy-9H-pyrimido[4,5-b]indol-7-yl)-3,5-dimethylisoxazole], the 50% inhibitory concentration (IC50) in [3] amounted to 12.2 ± 4.2 nM; in data set [4], 374 ± 52 nM; in data set [5], 2.2 ± 1 nM; in [1] it was 76 ± 31 nM. The inhibitory constant (Ki) in data set [3] (setting [7]) stood at 2.6 ± 0.8 nM; in data set [3] (Tables 1, 2, 7 and text), 1 nM; in [5] it was 2.6 nM.
As for `COc1cc2c(cc1-c1c(C)noc1C)[nH]c1ncnc(-c3c(C)[nH]c4cc(F)ccc34)c12` [Compound 22, 4-(4-(6-Fluoro-2-methyl-1H-indol-3-yl)-6-methoxy-9H-pyrimido[4,5-b]indol-7-yl)-3,5-dimethyl isoxazole], the IC50 in data set [3] amounted to 5.6 ± 1.9 nM; in data set [4], 51 ± 6 nM; in data set [5], 2.3 ± 1.1 nM; in data set [1] it was 5.1 ± 2.8 nM. The inhibition constant (Ki) in data set [3] (setting [7]) is 0.9 ± 0.3 nM; in data set [3] (Tables 1, 2, 7 and text), < 1 nM; in data set [5], < 1 nM.
Regarding `COc1cc2c(cc1-c1c(C)noc1C)[nH]c1nc(C)nc(-c3ccnc4ccccc34)c12` [Compound 31, 4-(6-Methoxy-2-methyl-4-(quinolin-4-yl)-9H-pyrimido[4,5-b]indol-7-yl)-3,5-dimethylisoxazole], the IC50 on all other 371 kinases is > 50000 nM. For the same molecule, the CL in the data set “Pharmacokinetics in rats” turned out to be 14.7 mL/min/kg. Moreover, the “solubility in the dosing vehicle” value in data set [2] was “readily soluble”. Moreover, the “effect on p21 protein level” value with p21 is recorded as “effective in inducing upregulation of the cell cycle regulator p21”. Besides, the tumor growth inhibition result in data set [6] (MDA-MB-231 xenograft in mice, 40 mg/kg dosing daily, during the treatment period) was “essentially complete tumor growth inhibition”. The “weight loss or other signs of toxicity” value in data set [6] (mouse, in vivo) was “did not experience weight loss or other signs of toxicity”; in the data set with MV4;11 xenograft tumors, “did not cause weight loss or other signs of toxicity”. Moreover, in the data set with PARP, the “cleavage of PARP (marker of apoptosis)” value is given as “cleavage of PARP”. Besides, the “effect on c-Myc protein level” value with c-Myc is “rapid down-regulation of c-Myc at as early as the 1 h time-point and in a dose-dependent manner”.
Take `COc1cc2c(cc1-c1c(C)noc1C)[nH]c1ccnc(-c3c(C4CC4)n[nH]c3C)c12` [Compound 6, RX-37, reference compound]: the IC50 in data set [1] is 20 ± 9 nM.
With `COc1cc2c(cc1-c1c(C)noc1C)[nH]c1ncnc(-n3nnc4ccccc43)c12` [Compound 28, 4-(4-(1H-Benzo[d][1,2,3]triazol-1-yl)-6-methoxy-9H-pyrimido[4,5-b]indol-7-yl)-3,5-dimethylisoxazole], the “binding to BRD4 BD2 at 1 μM” value in data set [3] (FP binding, 1 μM) is given as “fails to show any appreciable binding”. Moreover, in data set [5] (FP binding, 1 μM), the “binding to BRD4 BD1 at 1 μM” value is “fails to show any appreciable binding”.
In the case of `COc1cc2c(cc1-c1c(C)noc1C)[nH]c1nc(C)nc(-c3c(C)ccc4ncccc34)c12` [Compound 33, 4-(6-Methoxy-2-methyl-4-(6-methylquinolin-5-yl)-9H-pyrimido[4,5-b]indol-7-yl)-3,5-dimethyl-isoxazole], the 50% inhibitory concentration (IC50) in data set [3] was 36.3 ± 6.9 nM; in data set [4], 220 ± 101 nM; in data set [5] it was 93.8 ± 15.8 nM; in data set [1] it was 99 ± 43 nM. Moreover, the Ki in data set [3] (Tables 1, 2, 7 and text) is 10.5 ± 1.9 nM; in data set [5], 38.4 ± 10.5 nM.
